Reference: PubChem BioAssay AID504383 (The Scripps Research Institute Molecular Screening Center, 2011)
Among all 2,500 compounds or so, about 1,200 (48%) were called active. The set was probably picked from earlier hits. The list shows a part of the results. Unmarked numbers belong to inactive results.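 Rule for the calls: active = mean activation above the low control average plus 3 SD, as set in the primary screen (cut at about 12% in these data); inactive = the rest.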

What follows are compounds tested against Troponin I, cardiac muscle (Homo sapiens) + Troponin T, cardiac muscle (Homo sapiens) + Troponin C, slow skeletal and cardiac muscles (Homo sapiens) (UniProt P19429+P45379+P63316) (assay: cardiac RTF calcium sensitivity activators, confirmation, biochemical, IANBD-TnC fluorescence, triplicate (AID 504383;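 note: 0% = DMSO at 0.472 mM calcium and 100% = DMSO at 2.9 mM calcium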)). Settings: IANBD-labeled cardiac RTF, Ca2+ sensitivity fluorescence; at 7.2 µM; stronger effect = higher value; scaled from EC20 to saturating calcium; tested at EC20 calcium, 0.472 mM.
Outline: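 System: Labelled thin filament complex | Technique: Filament fluorescence intensity | Benchmarks: Low control EC20 calcium, high control EC100 calcium | Timing: 15 min at 25 °C | Compound dosing: One dose, 7.2 µM nominal | Probe or stimulus: Ca2+ 0.472 mM, EC20 level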

SMILES	activation
COc1ccc(-n2c(O)c(/C=N/NS(=O)(=O)c3ccc(C)cc3)c3ccccc3c2=O)cc1OC	46% (active)
COc1ccc(OC)c(NC(=O)CNC(=O)Cn2c(C)cc3ccccc3c2=O)c1	3680% (active)
COc1cc(OC)c(C2N(c3ccc(Cl)c(Cl)c3)C(=O)C3CCCN32)cc1OC (stereo not given)	-2.98%
Cc1ccc[n+](-c2nc3ccccc3nc2[N-]S(=O)(=O)c2ccccc2)c1	55.5% (active)
COc1ccc(N2CCN(c3ccc([N+](=O)[O-])cc3Cl)CC2)cc1	41.8% (active)
CCc1ccc(C(=O)NNc2cc(Cl)ccc2Cl)cc1	16.7% (active)
O=C1CC(c2cccc(Oc3ccccc3)c2)NC(=O)N1 (stereo not given)	6.43%
C=C(C)c1cccc(C(C)(C)NC(=O)Nc2cccnc2)c1	15.5% (active)
C/C(=N\NC(=O)c1ccccc1)c1ccc(NC(=O)c2cccs2)cc1	3.16%
O=C1C(=Cc2ccco2)CCCC1=Cc1ccco1	93.5% (active)
O=C(CCCN1C(=O)c2ccccc2C1=O)Nc1ccc(S(=O)(=O)N2CCCCC2)cc1	4.61%
COc1ccc(N=Nc2nc3cc(Br)c(Br)cc3n2C)c(OC)c1	2020% (active)
CCn1cc(C(=O)NCCC(=O)NCCO)c(=O)c2cc3c(cc21)OCO3	57.2% (active)
CCCC(CCC(=O)Nc1ccc(S(N)(=O)=O)cc1)C(=O)O (stereo not given)	8.1%
COc1ccc(/C=c2\s/c(=C/C(=O)c3ccc(C)cc3)[nH]c2=O)cc1OC	1.66%
COC(=O)CNC(=O)COC(=O)c1cc(F)c(F)cc1Cl	7.53%
CC1CCN(c2ccc3c(c2)S(=O)(=O)c2cccc(C(=O)NCc4ccc(F)cc4)c2C3=O)CC1	1.28%
CSc1nnnn1-c1c(C)cc(C)cc1C	3.29%
CC1CC(C)CN(C(=O)COC(=O)CCc2nc3ccccc3c(=O)[nH]2)C1 (stereo not given)	8.84%
O=C(O)c1cccc2c1C(=O)c1ccc(N3CCCC3)cc1S2(=O)=O	6.28%
COc1ccc(NC(=O)/C(C#N)=C\c2ccc(N3CCOCC3)o2)cc1	32.2% (active)
O=C(CC1CCCC1)N1CCN(S(=O)(=O)c2ccccc2)CC1	3.96%
CCCCCCc1cc2cc(-c3nnc(-c4ccccc4O)o3)c(=O)oc2cc1O	14.4% (active)
O=C1CCN2C=Nc3cccc4ccc1c2c34	13.7% (active)
CC(=O)Nc1cccc(NC(=O)CSc2nnc(Cc3cccn3C)n2CCc2ccccc2)c1	2.51%
